# Assay outcomes: PubChem, Sanford-Burnham Center for Chemical Genomics
# Shown are actives, neighbours in structure and some others; about 1.7% of the full set was active somewhere.
# Scp-1 inhibitor = Scp-1 (human) phosphatase inhibition. Q9GZU7. Recombinant Scp1, phosphopeptide, malachite green phosphate absorbance. inhibition, % at 20 µM. 340,000 compounds, 0.88% hits. AID 493091;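 active = inhibition above about 50% at 20 µM, limit read from the data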;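 note: plate controls were DMSO wells with enzyme for no effect and wells lacking enzyme for full effect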
# Target sequence (Q9GZU7 76-261 limits assumed): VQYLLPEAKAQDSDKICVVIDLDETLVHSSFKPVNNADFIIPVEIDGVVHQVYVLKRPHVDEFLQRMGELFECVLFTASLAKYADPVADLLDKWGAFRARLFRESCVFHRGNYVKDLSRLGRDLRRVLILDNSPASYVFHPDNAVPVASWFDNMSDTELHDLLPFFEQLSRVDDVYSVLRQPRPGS
#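 Test system: SCP-1 catalytic domain; Buffer or medium: Acidic Tris acetate buffer with magnesium and detergent; Also added: Phosphorylated 17-residue peptide substrate; Compound: single 20 µM dose, 1% DMSO; Schedule: enzyme reaction 45 min at room temperature, colour 5 min, stabilisation 30 min; Signal: Phosphate-binding colour reagent, absorbance read at 630 nm.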
# STEP block = STEP (human) phosphatase inhibition | 360,000 compounds, 0.25% hits | P54829 | recombinant STEP, OMFP fluorogenic substrate, fluorescence | inhibition, % at 20 µM;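 active = inhibition at 20 µM, scaled per plate between control wells, above about 37%, limit read from the data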;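 note: 0% = DMSO with enzyme and substrate and 100% = substrate only without enzyme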
#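 medium = Bis-Tris buffer pH 6.0, 2.5 mM DTT, 0.005% Tween 20 | test system = STEP (striatal-enriched tyrosine phosphatase) enzyme, cell-free | measure = normalized % inhibition | compound dosing = 20 µM, 1% DMSO | also added = 25 µM OMFP | schedule = reaction 20 min, ambient temperature | measured by = fluorescence read at 480 nm ex / 540 nm em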
# SUMO1-SIM PPI = alters human SUMO1 binding to SIM partners | SUMO1 binding to a labelled peptide, TR-FRET, 1 h | inhibition, % at 20 µM | 360,000 compounds, 0.33% hits | AID 602429; in the data active = inhibition above about 37%
# Target sequence (P63165 whole entry, looked up): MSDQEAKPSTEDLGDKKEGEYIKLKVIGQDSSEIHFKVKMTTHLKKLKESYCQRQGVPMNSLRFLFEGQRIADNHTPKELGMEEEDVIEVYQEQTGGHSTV
# LMPTP inh = blocks human LMPTP phosphatase | recombinant LMPTP-A, OMFP fluorogenic substrate, fluorescence intensity | inhibition, % at 20 µM | 360,000 compounds, 0.22% hits | AID 651560;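 active = compounds that cut the enzyme signal by at least half of the control window in the single-dose screen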;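 note: plate controls were DMSO wells with enzyme plus substrate for no effect and substrate without enzyme for full effect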
#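 Test system – LMPTP-A enzyme · Amount – LMPTP-A at 0.625 nM final in the reaction · Buffer or medium – Bis-Tris pH 6.0, DTT, detergent · Reagent – OMFP 400 µM · Doses – single 20 µM dose · Schedule – reaction 50 min, room temperature, dark · Detection – fluorescence intensity of OMFP turnover product · Evaluation – percent inhibition versus substrate-only and uninhibited controls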
# DNMT1 block = inhibitors of human DNMT1. AID 588458. inhibition (reported as % activation of signal), % at 10 µM. DNMT1 molecular beacon, Hinp1I cleavage, fluorescence. 360,000 compounds, 0.83% hits; in the data active = inhibition above about 50%
# * = called active by the depositor; . = no result given.
SMILES,Scp-1 inhibitor,STEP block,SUMO1-SIM PPI,LMPTP inh,DNMT1 block
C#CCOCCOCCOCCNc1nc(N2CCN(C(=O)CCCCCCCCCCNC(=O)[C@H](CCCCN)n3cc(C[C@@H](C)CC)nn3)CC2)nc(N2CCN(C(=O)CCCCCCCCCCNC(=O)[C@H](CCCN=C(N)N)n3cc(C[C@@H](C)CC)nn3)CC2)n1,58*,29,72*,14,-227
C=CCn1c(O)c(N=NC(=O)CNC(=O)/C=C/c2ccc(OC)cc2)c2ccccc21,0,-1,-30,1,-2
O=C(CCSCCC(=O)Nc1c(F)c(F)c(F)c(F)c1F)Nc1c(F)c(F)c(F)c(F)c1F,-7,0,3,-1,14
O=C(NCCS(=O)(=O)NCc1ccccc1Cl)c1ccccc1,-6,-1,-4,-1,-1
COc1ccccc1S(=O)(=O)N(C)C[C@@H]1Oc2ncc(-c3ccc(C)cc3)cc2C(=O)N([C@H](C)CO)C[C@@H]1C,.,3,1,-1,3
COc1cc2c(cc1OC)/C(=C/C(C)=O)OC2,.,.,-12,1,.
CCCOc1cc(C)c(S(=O)(=O)NCc2cccs2)cc1C,-5,2,4,4,-4
Cc1nc(N)nc(N)c1-c1ccc([N+](=O)[O-])cc1,2,3,-21,67*,5
O=C(Nc1sc2c(c1C(=O)O)CCCC2)C(=O)N1CCOCC1,-3,7,-3,-1,-3
CCOC(=O)c1ccc(NC(=O)c2nc[nH]c2C(=O)NC[C@H](C)O)cc1,.,-2,-2,-1,4
O=C(NC1CCCC1)c1cnn2c(C(F)(F)F)cc(-c3ccc4c(c3)OCO4)nc12,-5,-1,-2,2,51*
O=C(NCc1ccccc1)c1cccc(NC(=O)C2CC2)c1,-4,0,2,-1,4
CC(Oc1ccc(Br)cc1)C(=O)N(C)CC(=O)Nc1ccc(N2CCOCC2)cc1 (stereo unspecified),-6,-6,-111,-10,-13
COC(=O)c1ccc(Nc2nc(-c3ccncc3)nc3ccccc23)cc1,4,1,38,3,8
COc1ccccc1CCC(=O)Oc1ccccc1C#N,-10,2,0,2,3
CCNc1ccc(Br)cc(C(=O)/C=C/c2c(Cl)cccc2Cl)c1=O,16,6,20,43,84*
O=C(Nc1ccc(Oc2cccnc2)cc1)C1CCN(Cc2cc(Cl)ccc2O)CC1,-4,1,11,1,4
CCCCNC(=O)c1ccc(CS(=O)(=O)c2cccc(C(F)(F)F)c2)o1,0,-1,3,0,0
O=C(Nc1cccc(S(=O)(=O)N2CCOCC2)c1)c1cnn2c(C(F)F)cc(-c3ccccc3)nc12,-15,5,-2,1,2
Cc1ccc(COC(=O)Cc2coc3cc(O)ccc23)cc1,-7,0,9,4,2
O=Nc1c(O)c2ccccc2c2ccccc12,-8,3,-37,4,58*
CCOC(=O)c1ccc(NC(=O)C2CC(O)CN2S(=O)(=O)c2ccc(C)cc2)cc1 (stereo unspecified),-6,-2,42*,-1,2
CCOc1ccc(C(=O)NCC(=O)OCC(=O)Nc2cccc(S(=O)(=O)N3CCCC3)c2)cc1,-6,2,48*,0,-1
O=c1oc2ccccc2n1CCn1c2ccccc2c2nc3ccccc3nc21,-8,3,1,73*,62*
O=S(=O)(c1ccc(F)c(Cl)c1)N1CCN(C/C=C/c2ccccc2)CC1,-2,3,41*,2,1
SMILES,Scp-1 inhibitor,STEP block,SUMO1-SIM PPI,LMPTP inh,DNMT1 block
Cc1ccc2nc(N/N=C\c3ccc([N+](=O)[O-])o3)nc(-c3ccccc3)c2c1,38,5,-33,8,15
Cc1ccc(Nc2ccc(N)cc2S(=O)(=O)O)cc1,15,5,27,67*,13
O=C(NCc1ccco1)c1ccc(Cn2cc([N+](=O)[O-])cn2)o1,0,-1,-11,-1,4
CC(C)(C)NC(=O)C1c2ccccc2OCC(=O)N1CCc1ccccc1 (stereo unspecified),.,.,1,-1,.
Cc1nc(NC(=O)c2cccc(-c3cc4ccccc4oc3=O)c2)ccc1Br,6,3,-1,13,30
COC(=O)c1cccc(Nc2nc(-c3cccnc3)nc3ccccc23)c1,1,1,46*,-21,-9
O=C(N/N=C/c1ccc([N+](=O)[O-])cc1)c1cccnc1,5,-2,-27,1,1
